ChEMBL document CHEMBL1123921, “Quinolonecarboxylic acids. 2. Synthesis and antibacterial evaluation of 7-oxo-2,3-dihydro-7H-pyrido[1,2,3-de][1,4]benzothiazine-6-carboxylic acids” (J Med Chem, 1987)

Legend:
Assay type in all cases: functional
[1] = test system: Enterobacter cloacae; assay: In vitro antibacterial activity against clinical isolates of Enterobacter cloacae 041 (gram negative) by agar dilution assay.
Procedure, shortened: (§1)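 Agar dilution on Isosensitest agar; compound incorporated by twofold serial dilution. Overnight broth cultures delivered by multipoint inoculator at 10⁵ CFU per point. Plates read after 18 h at 37 °C. MIC taken as the lowest concentration giving complete growth inhibition.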

[2] = test system: Klebsiella pneumoniae; assay: In vitro antibacterial activity against clinical isolates of Klebsiella pneumoniae-4 (gram negative) by agar dilution assay.; procedure, shortened: as §1
[3] = test system: Pseudomonas aeruginosa; assay: In vitro antibacterial activity against clinical isolates of Pseudomonas aeruginosa 2437 (gram negative) by agar dilution assay.; procedure, shortened: as §1
[4] = test system: Escherichia coli; assay: In vitro antibacterial activity against clinical isolates of Escherichia coli 15 (gram negative) by agar dilution assay.; procedure, shortened: as §1
[5] = test system: Morganella morganii; assay: In vitro antibacterial activity against clinical isolates of Proteus morganii 27 (gram negative) by agar dilution assay.; procedure, shortened: as §1
[6] = test system: Staphylococcus aureus; assay: In vitro antibacterial activity against clinical isolates of Staphylococcus aureus 18773 (gram-positive) by agar dilution assay.; procedure, shortened: as §1

Measured: MIC

O=C(O)c1cn2c3c(c(Cl)c(N4CCNCC4)cc3c1=O)SCC2
> 50 µg/mL: all assays above
